# Published values pooled from the literature.
# Target: Serine/threonine-protein kinase BRSK2 (BRSK2, Homo sapiens, UniProt Q8IWQ3)
# Residues used in one study (Q8IWQ3 1-736): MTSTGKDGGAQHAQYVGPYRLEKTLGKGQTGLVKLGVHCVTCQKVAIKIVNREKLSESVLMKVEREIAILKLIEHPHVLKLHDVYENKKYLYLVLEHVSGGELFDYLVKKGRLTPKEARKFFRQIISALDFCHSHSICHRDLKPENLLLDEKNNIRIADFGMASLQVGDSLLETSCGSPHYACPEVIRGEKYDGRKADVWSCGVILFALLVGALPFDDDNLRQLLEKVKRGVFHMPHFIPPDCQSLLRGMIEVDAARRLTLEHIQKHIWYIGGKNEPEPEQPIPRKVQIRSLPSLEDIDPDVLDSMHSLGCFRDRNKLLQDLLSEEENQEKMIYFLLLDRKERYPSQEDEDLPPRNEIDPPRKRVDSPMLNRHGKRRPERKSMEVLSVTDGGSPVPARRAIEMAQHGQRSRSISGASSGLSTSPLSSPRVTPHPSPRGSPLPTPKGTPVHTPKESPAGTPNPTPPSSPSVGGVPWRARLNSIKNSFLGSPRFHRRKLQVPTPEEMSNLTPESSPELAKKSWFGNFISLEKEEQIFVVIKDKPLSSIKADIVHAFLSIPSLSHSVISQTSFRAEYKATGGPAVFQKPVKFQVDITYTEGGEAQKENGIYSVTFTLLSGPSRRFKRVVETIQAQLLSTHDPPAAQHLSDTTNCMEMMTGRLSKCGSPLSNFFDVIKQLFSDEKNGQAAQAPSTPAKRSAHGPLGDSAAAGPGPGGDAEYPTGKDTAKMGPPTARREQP
SMILES,read-out,mode,technique,concentration,measurement,result
N#CC1(c2ccccn2)CCN(Cc2cc(C(=O)O)c(=O)n3ccccc23)CC1,cell-free assay,,competition with immobilised ligand,1 µM,remaining binding,100%
Nc1ncc(-c2nc(N3CCOCC3)nc(N3CCOCC3)n2)c(C(F)F)n1,binding,,competition with immobilised ligand,10 µM,remaining binding,92%
CC(C)(C)c1cc(C=C(C#N)C#N)cc(Br)c1O,enzyme activity,inhibitor,,0.5 µM,remaining activity,94.5%
COc1cc(Nc2ncc(F)c(Nc3ccc4c(n3)NC(=O)C(C)(C)O4)n2)cc(OC)c1OC,binding,,competition with immobilised ligand,10 µM,inhibition,0%
O=c1[nH]c2ccccc2n1C1CCN(Cc2ccc(-c3[nH]c4cc5ncnc5cc4nc3-c3ccccc3)cc2)CC1,cell-free assay,,,0.5 µM,remaining signal,106%
COc1ncccc1-c1cnn2ccc(N3CCN(C(=O)OC(C)C)CC3)nc12,binding,,competition with immobilised ligand,1 µM,remaining binding,82%
Cn1cncc1[C@@](O)(COc1ccc(C#N)cc1-c1ccc(OC(F)(F)F)cc1)c1ccc(C#N)cc1,cell-free assay,,competition with immobilised ligand,1 µM,remaining binding,100%
Cc1nn(C)cc1-c1nc2c(N3CCN(Cc4ccc(Cl)cc4)CC3)c(Cl)cnc2[nH]1,binding,,competition with immobilised ligand,1 µM,remaining binding,100%
